Here are results for nine compounds from the M2OR odorant receptor database.

What all share (settings): stereoisomer not certain
One assay addresses T1, UniProt Q8VG27.
T1 sequence (whole entry): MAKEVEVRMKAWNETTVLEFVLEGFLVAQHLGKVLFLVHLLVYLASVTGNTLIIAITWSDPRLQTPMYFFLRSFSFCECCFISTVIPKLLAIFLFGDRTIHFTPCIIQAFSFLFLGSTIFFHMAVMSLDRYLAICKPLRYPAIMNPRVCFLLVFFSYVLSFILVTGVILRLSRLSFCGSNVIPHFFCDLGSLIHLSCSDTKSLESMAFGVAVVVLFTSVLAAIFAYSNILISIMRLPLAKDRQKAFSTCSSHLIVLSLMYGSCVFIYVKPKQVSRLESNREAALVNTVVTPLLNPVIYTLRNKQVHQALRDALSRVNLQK
Put shortly: (§1)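 Assay methods differ from source to source, frequently being transient luciferase assays in mammalian cell lines. For each receptor–molecule pair, the label responsive (active) applies when the original authors judged the measured signal statistically different from baseline, and non-responsive (inactive) applies otherwise.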

For a further assay, the target named is T2, UniProt Q8VG53.
T2 sequence (whole entry): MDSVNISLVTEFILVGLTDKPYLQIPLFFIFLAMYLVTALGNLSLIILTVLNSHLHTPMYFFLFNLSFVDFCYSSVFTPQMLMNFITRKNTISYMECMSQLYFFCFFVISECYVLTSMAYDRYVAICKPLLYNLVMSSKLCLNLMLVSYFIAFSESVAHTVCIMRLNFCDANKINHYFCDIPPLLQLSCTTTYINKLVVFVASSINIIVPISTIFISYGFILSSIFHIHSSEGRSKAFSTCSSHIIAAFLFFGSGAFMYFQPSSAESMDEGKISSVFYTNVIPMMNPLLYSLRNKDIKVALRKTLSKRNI
In outline: as §1

A further assay has as its target T3, UniProt Q8VG64.
T3 sequence (whole entry): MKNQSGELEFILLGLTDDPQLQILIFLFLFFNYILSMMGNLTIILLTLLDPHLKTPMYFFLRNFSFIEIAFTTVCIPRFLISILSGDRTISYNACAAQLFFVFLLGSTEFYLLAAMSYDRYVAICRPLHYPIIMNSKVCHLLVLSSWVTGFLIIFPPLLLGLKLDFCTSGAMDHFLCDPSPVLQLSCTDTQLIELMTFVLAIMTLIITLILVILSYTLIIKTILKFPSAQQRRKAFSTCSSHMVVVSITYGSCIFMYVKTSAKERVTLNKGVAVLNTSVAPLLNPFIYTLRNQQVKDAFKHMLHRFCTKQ
Put shortly:
as §1

Another assay deals with T4, UniProt Q8VGB9.
T4 sequence (whole entry): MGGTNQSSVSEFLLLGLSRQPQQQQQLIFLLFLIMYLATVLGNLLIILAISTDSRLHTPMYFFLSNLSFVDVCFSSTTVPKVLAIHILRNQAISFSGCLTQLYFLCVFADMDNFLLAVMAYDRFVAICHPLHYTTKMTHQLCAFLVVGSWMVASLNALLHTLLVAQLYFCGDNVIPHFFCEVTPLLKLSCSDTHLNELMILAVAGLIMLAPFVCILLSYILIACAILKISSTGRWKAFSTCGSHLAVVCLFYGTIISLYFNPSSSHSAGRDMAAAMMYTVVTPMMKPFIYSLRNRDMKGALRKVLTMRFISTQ
Put shortly:
as §1

Another assay has as its target T5, UniProt Q8VGC6.
T5 sequence (whole entry): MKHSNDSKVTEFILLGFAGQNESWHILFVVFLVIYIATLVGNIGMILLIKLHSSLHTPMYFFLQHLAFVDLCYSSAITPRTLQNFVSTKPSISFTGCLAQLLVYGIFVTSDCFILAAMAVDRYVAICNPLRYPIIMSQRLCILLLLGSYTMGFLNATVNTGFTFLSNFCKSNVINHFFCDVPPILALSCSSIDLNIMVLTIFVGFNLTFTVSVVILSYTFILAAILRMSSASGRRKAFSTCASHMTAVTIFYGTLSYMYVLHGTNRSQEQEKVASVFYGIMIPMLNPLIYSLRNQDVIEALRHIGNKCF
In outline: as §1

In another assay the target is T6, UniProt Q8VGJ3.
T6 sequence (whole entry): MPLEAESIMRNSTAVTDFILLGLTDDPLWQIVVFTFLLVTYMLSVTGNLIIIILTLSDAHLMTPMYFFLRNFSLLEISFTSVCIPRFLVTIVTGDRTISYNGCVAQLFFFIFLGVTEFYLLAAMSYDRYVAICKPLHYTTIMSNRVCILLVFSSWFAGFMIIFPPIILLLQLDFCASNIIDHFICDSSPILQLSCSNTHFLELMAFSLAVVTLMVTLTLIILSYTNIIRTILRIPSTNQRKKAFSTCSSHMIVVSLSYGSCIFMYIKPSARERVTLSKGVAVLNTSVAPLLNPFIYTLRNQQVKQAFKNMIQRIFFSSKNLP
Put shortly:
as §1

The target of a further assay is T7, UniProt Q8VGL0.
T7 sequence (whole entry): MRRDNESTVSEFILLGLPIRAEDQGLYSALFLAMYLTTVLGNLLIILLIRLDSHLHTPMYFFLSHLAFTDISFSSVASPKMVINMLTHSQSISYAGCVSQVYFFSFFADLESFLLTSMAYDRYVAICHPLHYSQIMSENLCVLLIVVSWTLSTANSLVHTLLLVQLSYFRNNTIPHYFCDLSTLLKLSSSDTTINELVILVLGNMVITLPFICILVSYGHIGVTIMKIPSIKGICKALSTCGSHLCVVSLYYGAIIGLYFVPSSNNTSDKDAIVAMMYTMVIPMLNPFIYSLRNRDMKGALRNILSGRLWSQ
In outline: as §1

With `CCSSCC`, the “odorant receptor agonist call” value with UniProt Q8VG27, with UniProt Q8VG53, in the assay with UniProt Q8VG64, with UniProt Q8VGB9, in the assay with UniProt Q8VGC6 and with UniProt Q8VGJ3 was “inactive” throughout. Also, the “odorant receptor agonist call” value in the assay with UniProt Q8VGL0 was “inactive”.
Regarding `CCN(CC)CC`, the “odorant receptor agonist call” value with UniProt Q8VG27, with UniProt Q8VG53, with UniProt Q8VG64, with UniProt Q8VGB9, with UniProt Q8VGC6 and in the assay with UniProt Q8VGJ3 was “inactive” throughout. The “odorant receptor agonist call” value in the assay with UniProt Q8VGL0 was “inactive”.
`CCc1nccnc1CC`: the “odorant receptor agonist call” value in the assay with UniProt Q8VG27, in the assay with UniProt Q8VG53, in the assay with UniProt Q8VG64, with UniProt Q8VGB9, with UniProt Q8VGC6 and with UniProt Q8VGJ3 was “inactive” throughout. Besides, the “odorant receptor agonist call” value with UniProt Q8VGL0 is “inactive”.
As for `C=CC(=C)CCC=C(C)CCC=C(C)C`, the “odorant receptor agonist call” value in the assay with UniProt Q8VG27, in the assay with UniProt Q8VG53, in the assay with UniProt Q8VG64, in the assay with UniProt Q8VGB9, in the assay with UniProt Q8VGC6 and with UniProt Q8VGJ3 was “inactive” throughout. Besides, the “odorant receptor agonist call” value with UniProt Q8VGL0 is “inactive”.
Regarding `Cc1ccc2c(c1)OCC(=O)CO2`, the “odorant receptor agonist call” value with UniProt Q8VG27, with UniProt Q8VG53, with UniProt Q8VG64, with UniProt Q8VGB9, in the assay with UniProt Q8VGC6 and in the assay with UniProt Q8VGJ3 was “inactive” throughout. The “odorant receptor agonist call” value in the assay with UniProt Q8VGL0 was “inactive”.
Regarding `CSSCc1ccco1`, the “odorant receptor agonist call” value with UniProt Q8VG27 was “active”. For the same compound, the “odorant receptor agonist call” value in the assay with UniProt Q8VG53, with UniProt Q8VG64, with UniProt Q8VGB9, in the assay with UniProt Q8VGC6, with UniProt Q8VGJ3 and in the assay with UniProt Q8VGL0 was “inactive” each time.
As for `O=C(O)CCCCCCCCC(=O)O`, the “odorant receptor agonist call” value with UniProt Q8VG27, with UniProt Q8VG53, in the assay with UniProt Q8VG64, with UniProt Q8VGB9, with UniProt Q8VGC6 and in the assay with UniProt Q8VGJ3 was “inactive” in each case. In addition, the “odorant receptor agonist call” value with UniProt Q8VGL0 was “inactive”.
For `c1ccc2ncccc2c1`, the “odorant receptor agonist call” value in the assay with UniProt Q8VG27, with UniProt Q8VG53, in the assay with UniProt Q8VG64, with UniProt Q8VGB9, with UniProt Q8VGC6 and in the assay with UniProt Q8VGJ3 was “inactive” in each case. Besides, the “odorant receptor agonist call” value with UniProt Q8VGL0 was “inactive”.
For `CCCCCCCCCCOC(C)=O`, in the assay with UniProt Q8VG27, the “odorant receptor agonist call” value is “active”. Moreover, the “odorant receptor agonist call” value with UniProt Q8VG53, in the assay with UniProt Q8VG64, in the assay with UniProt Q8VGB9, in the assay with UniProt Q8VGC6, with UniProt Q8VGJ3 and with UniProt Q8VGL0 was “inactive” in each case.
